Measurements pooled from the literature.
Compare with care: the assays were run in different laboratories.
Target: Calcium/calmodulin-dependent protein kinase type II subunit delta (CAMK2D, Homo sapiens, UniProt Q13557)

| SMILES | observed | mode | technique | cell line | tested at | measurement | result |
| --- | --- | --- | --- | --- | --- | --- | --- |
| COc1cc2ncnc(Nc3ccc(Oc4ccccc4)cc3C)c2cc1OC | enzyme activity | inhibitor | – | – | 1 µM | inhibition | 4% |
| CC(C)(C)c1nc(-c2cccc(NS(=O)(=O)c3c(F)cccc3F)c2F)c(-c2ccnc(N)n2)s1 | enzyme activity | inhibitor | radiometric | – | 1 µM | remaining activity | 97% |
| CC(=O)N1CCC(c2ccc(C(=O)NC(=N)N)cc2C(F)(F)F)CC1 | cell-free assay | – | competition with immobilised ligand | – | 1 µM | remaining binding | 100% |
| CNC(=O)c1cc(Oc2ccc(NC(=O)Nc3ccc(Cl)c(C(F)(F)F)c3)cc2)ccn1 | enzyme activity | inhibitor | – | – | 0.3 µM | inhibition | 56% |
| CCN(CC)c1ccc(C2=NNC(=O)CC2C)cc1[N+](=O)[O-] (stereo not drawn) | enzyme activity | inhibitor | – | – | 10 µM | remaining activity | 104% |
| CC(C)(O)[C@H]1CC[C@H](Nc2ccc3ncc(-c4cccc(C(F)(F)F)c4)n3n2)CC1 | enzyme activity | inhibitor | – | – | 1 µM | remaining activity | 81.8% |
| Cc1c(NC(=O)c2cc(C(N)=O)nc3cc(F)ccc23)c(C(F)(F)F)nn1Cc1ccc(C#N)cc1 | cell-free assay | – | competition with immobilised ligand | – | 1 µM | remaining binding | 90% |
| CC/C(=N\NC(=O)NCc1cccc(O)c1)c1ccc(O)c(C)c1O | enzyme activity | inhibitor | – | – | 0.1 µM | inhibition | -4.9% |
| C[S+]([O-])c1ccc(-c2nc(-c3ccncc3)c(-c3ccc(F)cc3)[nH]2)cc1 (stereo not drawn) | cell-free assay | – | – | – | 0.5 µM | remaining signal | 103% |
| O=C(NS(=O)(=O)c1ccc(NCC2CCOCC2)c([N+](=O)[O-])c1)c1ccc(N2CCN(Cc3ccc(C(F)(F)F)cc3-c3ccc(Cl)cc3)CC2)cc1Oc1cnc2[nH]ccc2c1 | cell-free assay | – | competition with immobilised ligand | – | 1 µM | remaining binding | 100% |
| COc1cccc2c(NCc3ccccc3)nc(-n3c(N)nc4ccccc43)nc12 | target engagement in cells | inhibitor | chemoproteomics | – | 20 mM | inhibition | -14.3% |
| O=C(Nc1cnn(-c2csc(C(=O)NC3COC3)c2)c1)Nc1c(F)cccc1Cl | enzyme activity | inhibitor | – | – | 5 µM | remaining activity | 93.5% |
| CCN1CCN(Cc2ccc(NC(=O)c3ccc(C)c(Oc4ccnc5[nH]ccc45)c3)cc2C(F)(F)F)CC1 | target engagement in cells | inhibitor | chemoproteomics | Huh-7 | 1 µM | inhibition | -12% |
| Nc1c(C(=O)NCc2ccc(C(=O)NCCCC3CCCCC3)cc2)cnn1-c1ccccc1 | cell-free assay | – | competition with immobilised ligand | – | 0.1 µM | remaining binding | 100% |
| Nc1ncnc2occ(-c3ccc(NC(=O)Nc4cc(C(F)(F)F)ccc4F)cc3)c12 | cell-free assay | inhibitor | – | – | 20 µM | remaining signal | 94% |
| CCN(CC)CCNC(=O)c1c(C)[nH]c(/C=C2\C(=O)Nc3ccc(F)cc32)c1C | enzyme activity | inhibitor | – | – | 10 µM | inhibition | 96% |
| CSc1cccnc1N1CCN(Cc2nc3ccccc3[nH]2)CC1 | cell-free assay | – | competition with immobilised ligand | – | 1 µM | remaining binding | 100% |
| C[C@@H]1CCN(C(=O)CC#N)C[C@@H]1N(C)c1ncnc2[nH]ccc12 | cell-free assay | – | – | – | 0.5 µM | remaining signal | 98.2% |
